Test results reported in ChEMBL document CHEMBL3351873, “Synthesis, biological evaluation and molecular docking of novel chalcone-coumarin hybrids as anticancer and antimalarial agents” (Eur J Med Chem, 2014).
The source made the active and inactive calls. No cut-off for these calls is given here.

Assays:
HuCC-A1 = test: (§1) Cytotoxicity against human HuCCa1 cells assessed as reduction in cell viability after 48 hrs by MTT assay; assay type: functional, cell-based
Summary of the method: (§2)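 Adherent cells plated at 10,000–20,000 cells/well and allowed 24 h at 37 °C (5% CO₂) before an equal volume of medium with serially diluted compound was added. Etoposide and/or doxorubicin were positive controls and DMSO the negative control. After a further 48 h, surviving cells were measured by MTT. IC50 is the concentration giving 50% growth inhibition relative to the DMSO control.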

HepG2 [1] = test: Cytotoxicity against human HepG2 cells assessed as reduction in cell viability after 48 hrs by MTT assay; assay type: functional, cell-based; details: for IC50: HepG2, 48 h; summary of the method: as §2
A549 = test: Cytotoxicity against human A549 cells assessed as reduction in cell viability after 48 hrs by MTT assay; assay type: functional, cell-based; details: for IC50: A549, 48 h; summary of the method: as §2
[2] = (§3) Cytotoxicity against human MOLT3 cells assessed as reduction in cell viability after 48 hrs by XTT assay; assay type: functional, cell-based; details: MOLT-3, 48 h
Summary of the method: (§4)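 Suspension cells plated at 10,000–20,000 cells/well and pre-incubated 24 h at 37 °C, 5% CO₂. Serial compound dilutions were added in an equal volume of medium, with etoposide and/or doxorubicin as positive controls and DMSO as negative control, then incubated 48 h more. Viable cells were read by XTT. IC50 is taken as 50% growth inhibition versus the DMSO control.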

Plasmodium falciparum = test: Antimalarial activity against multidrug-resistant Plasmodium falciparum K1 after 24 hrs by [3H]hypoxanthine incorporation assay; assay type: functional, organism-based
Summary of the method: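 P. falciparum K1 kept in RPMI 1640 with 20 mM HEPES, NaHCO₃, 10% human serum and 3% erythrocytes at 37 °C under 3% CO₂, passaged daily. Early ring-stage parasites (1% parasitemia, 1.5% erythrocytes) were exposed to compound (0.1% DMSO final) for 24 h. [3H]hypoxanthine was then added for a further 24 h. Incorporation was counted by scintillation and expressed as percent parasite growth.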

Vero = test: Cytotoxicity against african green monkey Vero cells assessed as reduction in cell viability after 4 days by green fluorescent protein detection method; assay type: cell-based; details: chlorocebus sabaeus, 96 h
Summary of the method: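 GFP-expressing Vero cells (stably transfected with pEGFP-N1) seeded at 3.3 × 10⁴ cells/mL onto compounds prediluted in 0.5% DMSO; 4 days at 37 °C, 5% CO₂. Fluorescence read at ex 485/em 535 nm, day-0 background subtracted. IC50 from dose-response curves over 6 concentrations (3-fold serial dilutions). Ellipticine positive control, 0.5% DMSO negative control.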

[3] = as §1; assay type: functional, cell-based; details: HuCC-A1, 48 h; summary of the method: as §2
MOLT-3 = test: as §3; assay type: functional, cell-based; summary of the method: as §4
HepG2 [4] = test: Ratio of etoposide IC50 to compound IC50 for human HepG2 cells assessed as reduction in cell viability after 48 hrs by MTT assay; assay type: functional
[5] = Plasmodium falciparum, K1, read-out: IC50

Row | SMILES | Activity (HuCC-A1) | Activity (HepG2 [1]) | Activity (A549) | IC50 [2] [µM] | IC50 (Plasmodium falciparum) | Activity (Vero) | IC50 [3] [µM] | IC50 (HepG2 [1]) [µM] | IC50 (A549) [µM] | Activity (MOLT-3) | IC50 (Plasmodium falciparum; [5]) [µM] | IC50 (Vero) [µM] | Ratio IC50 (HepG2 [4])
1 | COc1ccc(/C=C/C(=O)c2ccc(-n3cc(COc4ccc5ccc(=O)oc5c4)nn3)cc2)c(OC)c1OC | inactive | inactive | inactive | 22.5 | Not Active | Non-toxic |  |  |  |  |  |  | 
2 | COc1cccc(/C=C/C(=O)c2ccc(-n3cc(COc4ccc5ccc(=O)oc5c4)nn3)cc2)c1OC |  |  |  |  | Not Active | Non-toxic | 4.81 | 8.18 | 7.95 | inactive |  |  | 
3 | COc1ccc(/C=C/C(=O)c2cccc(-n3cc(COc4cc(=O)oc5ccccc45)nn3)c2)cc1OC |  | inactive | inactive | 3.91 | Not Active | Non-toxic | 38.6 |  |  |  |  |  | 
4 | COc1cccc2c1C(=O)c1c(O)c3c(c(O)c1C2=O)C[C@@](O)(C(=O)CO)C[C@@H]3O[C@H]1C[C@H](N)[C@H](O)[C@H](C)O1 [DOXORUBICIN] |  |  |  |  |  |  | 0.83 |  |  |  |  |  | 
5 | COc1cccc(/C=C/C(=O)c2cccc(-n3cc(COc4ccc5ccc(=O)oc5c4)nn3)c2)c1OC |  |  |  | 5.16 |  |  | 11.1 | 15.7 | 31.4 |  | 6.63 | 35 | 
6 | C[C@H]1[C@@H](O)O[C@@H]2O[C@@]3(C)CC[C@H]4[C@H](C)CC[C@@H]1[C@@]24OO3 [ARTENIMOL] |  |  |  |  |  |  |  |  |  |  | 0.0011 |  | 
7 | COc1cc(/C=C/C(=O)c2ccc(-n3cc(COc4cc(=O)oc5ccccc45)nn3)cc2)cc(OC)c1OC | inactive | inactive | inactive | 6.58 | Not Active | Non-toxic |  |  |  |  |  |  | 
8 | Cc1c2ccncc2c(C)c2c1[nH]c1ccccc12 [ELLIPTECINE] |  |  |  |  |  |  |  |  |  |  |  | 1.94 | 
9 | COc1cc([C@@H]2c3cc4c(cc3[C@@H](O[C@@H]3O[C@@H]5CO[C@@H](C)O[C@H]5[C@H](O)[C@H]3O)[C@H]3COC(=O)[C@H]23)OCO4)cc(OC)c1O [ETOPOSIDE] |  |  |  | 0.051 |  |  |  |  |  |  |  |  | 
10 | COc1ccc(/C=C/C(=O)c2cccc(-n3cc(COc4cc(=O)oc5ccccc45)nn3)c2)c(OC)c1OC |  | inactive | inactive | 1.13 |  | Non-toxic | 6.13 |  |  |  | 7.47 |  | 
11 | COc1cccc(/C=C/C(=O)c2cccc(-n3cc(COc4cc(=O)oc5ccccc45)nn3)c2)c1OC |  |  |  | 0.53 |  |  | 2.36 | 4.26 | 18.1 |  | 4.73 | 3.91 | 7
12 | COc1ccc(/C=C/C(=O)c2ccc(-n3cc(COc4cc(=O)oc5ccccc45)nn3)cc2)c(OC)c1OC | inactive |  | inactive | 12.3 |  | Non-toxic |  | 22.9 |  |  | 1.6 |  | 
13 | COc1ccc(/C=C/C(=O)c2cccc(-n3cc(COc4ccc5ccc(=O)oc5c4)nn3)c2)cc1OC |  | inactive | inactive | 3.12 | Not Active | Non-toxic | 33.4 |  |  |  |  |  | 
14 | COc1ccc(/C=C/C(=O)c2cccc(-n3cc(COc4ccc5ccc(=O)oc5c4)nn3)c2)c(OC)c1OC | inactive | inactive | inactive | 3.89 |  | Non-toxic |  |  |  |  | 13 |  | 
15 | COc1cc(/C=C/C(=O)c2ccc(-n3cc(COc4ccc5ccc(=O)oc5c4)nn3)cc2)cc(OC)c1OC | inactive | inactive | inactive | 79.5 | Not Active | Non-toxic |  |  |  |  |  |  | 
